Exocytosis inh = lytic granule exocytosis inhibition; hit rate 0.66% among 360,000; AID 651702; inhibition, % at 10 µM; TALL-104 LAMP-1 surface exposure, flow cytometry; cells stimulated with thapsigargin and PMA;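 active = inhibition above about 55%, limit read from the data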
HKDC1 inhibitor = blocks human hexokinase HKDC1 activity; Q2TB90; recombinant HKDC1, G6PDH/diaphorase resazurin coupled fluorescence; inhibition, % at 20 µM; hit rate 0.16% among 340,000; AID 493160;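 active = inhibition above about 35% when tested at 20 µM, limit read from the data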;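 note: plate controls were DMSO wells with enzyme for no effect and DMSO wells lacking enzyme for full effect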
Target sequence (Q2TB90 whole entry, looked up): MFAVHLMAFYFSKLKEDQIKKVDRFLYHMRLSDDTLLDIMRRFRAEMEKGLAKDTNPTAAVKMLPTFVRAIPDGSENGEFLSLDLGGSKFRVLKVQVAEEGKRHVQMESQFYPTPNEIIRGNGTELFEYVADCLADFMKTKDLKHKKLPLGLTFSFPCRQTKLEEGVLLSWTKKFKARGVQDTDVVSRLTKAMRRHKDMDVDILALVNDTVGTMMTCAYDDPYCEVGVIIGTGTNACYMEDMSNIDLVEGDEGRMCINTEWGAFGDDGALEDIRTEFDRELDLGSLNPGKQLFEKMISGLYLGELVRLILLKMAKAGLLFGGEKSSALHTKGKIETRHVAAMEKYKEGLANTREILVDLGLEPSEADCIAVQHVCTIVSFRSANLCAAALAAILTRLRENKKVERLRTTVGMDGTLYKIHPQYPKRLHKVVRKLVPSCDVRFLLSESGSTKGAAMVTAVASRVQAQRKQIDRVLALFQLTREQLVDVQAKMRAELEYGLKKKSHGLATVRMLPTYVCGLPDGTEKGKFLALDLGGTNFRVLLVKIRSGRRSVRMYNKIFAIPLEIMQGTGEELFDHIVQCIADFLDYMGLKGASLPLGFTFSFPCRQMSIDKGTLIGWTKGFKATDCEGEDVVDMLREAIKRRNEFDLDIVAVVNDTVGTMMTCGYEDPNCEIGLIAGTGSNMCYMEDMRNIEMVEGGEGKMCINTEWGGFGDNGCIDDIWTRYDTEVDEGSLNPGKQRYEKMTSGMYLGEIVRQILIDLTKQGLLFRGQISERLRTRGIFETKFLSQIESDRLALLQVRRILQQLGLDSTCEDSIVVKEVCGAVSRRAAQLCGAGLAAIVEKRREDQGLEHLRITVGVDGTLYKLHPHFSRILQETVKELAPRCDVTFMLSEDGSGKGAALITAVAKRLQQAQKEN
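Assay system: recombinant HKDC1 hexokinase; detection: coupled resazurin fluorescence, excitation 525 nm, emission 613 nm; benchmarks: DMSO-plus-enzyme-mix negative control, buffer-substituted positive control; compound dosing: single 20 µM dose; schedule: 90 min at room temperature in dark; also added: glucose plus 1 mM ATP as hexokinase substrates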
PfGluPho inh = PfG6PD (Plasmodium falciparum) enzyme inhibition. PfGluPho enzyme, NADPH resazurin-diaphorase fluorescence. inhibition, % at 20 µM. hit rate 0.78% among 350,000. AID 504690;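 active = inhibition reaching at least a set limit at 20 µM in the primary screen, cut at about 59% in these data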;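 note: 0% = DMSO wells with substrate and 100% = DMSO wells lacking glucose-6-phosphate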
ABHD5 PLIN5 PPI = ABHD5-PLIN5 protein interaction inhibition. Q00G26+Q8WTS1. Split G. princeps luciferase complementation, luminescence, 4 h. inhibition, % at 4 µM. hit rate 0.78% among 360,000. AID 602281;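 active = inhibition above the mean inhibition across every tested compound plus 3 SD, cut at about 22% in these data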;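 note: 0% = DMSO only wells and the 100% control is not disclosed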
HKDC1 act conf = confirmation of human HKDC1 activators; shares compounds with HKDC1 inhibitor; recombinant HKDC1, G6PDH/diaphorase resazurin fluorescence; hits give low values; inhibition, % at 20 µM; hit rate 14% among 740;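 active = inhibition at or below a set negative limit, negative inhibition meaning the enzyme was activated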
Numbers without * were called inactive. Most compounds without a hit are left out; they make up all but 2.2% or so of the library.

How did O=C1CSC(=S)N1Nc1ccccc1 do in these assays?
Exocytosis inh: 0.2; HKDC1 inhibitor: -44.4; PfGluPho inh: 25.5; ABHD5 PLIN5 PPI: -30.1; HKDC1 act conf: -17.4

Results for Cc1nc2sc3c(NCc4ccco4)ncnc3c2c2c1COC(C)(C)C2 ?
Exocytosis inh: -7.1; HKDC1 inhibitor: 35.2*; PfGluPho inh: 62.3*; ABHD5 PLIN5 PPI: 4.4; HKDC1 act conf: 37.2

How did CCOC(=O)/C=C(\C)Sc1cc(O)c2ccccc2c1O do in these assays?
Exocytosis inh: -0.8; HKDC1 inhibitor: 57.4*; PfGluPho inh: 108.0*; ABHD5 PLIN5 PPI: -36.8; HKDC1 act conf: 53.6

Results for CNC(=O)c1c(NC(=O)c2cccc(C)c2)sc2c1CCC2 ?
Exocytosis inh: 9.6; HKDC1 inhibitor: 6.1; PfGluPho inh: 37.7; ABHD5 PLIN5 PPI: 6.2

What do the screens show for `Cc1cccc(N2C(=O)C=CC2=O)c1`?
Exocytosis inh: -13.0; HKDC1 inhibitor: -3.3; PfGluPho inh: 9.4; ABHD5 PLIN5 PPI: 5.8

What do the screens show for `CN(C)c1ccc(/C=C/c2cccc[n+]2[O-])cc1`?
Exocytosis inh: -6.7; HKDC1 inhibitor: -2.1; PfGluPho inh: 17.1; ABHD5 PLIN5 PPI: 0.8

Results for O=C(O)CSc1cc(NS(=O)(=O)c2ccc(Br)cc2)c2ccccc2c1O ?
Exocytosis inh: -15.9; HKDC1 inhibitor: 58.6*; PfGluPho inh: 99.5*; ABHD5 PLIN5 PPI: 5.0; HKDC1 act conf: 36.8

How did O=C(O)C1=C[C@@H](c2ccccc2)C[C@@H](OCCCCO)O1 do in these assays?
Exocytosis inh: 1.4; HKDC1 inhibitor: -5.9; PfGluPho inh: 7.4; ABHD5 PLIN5 PPI: -2.1

Results for Cc1cc(Oc2ccc(OCC(N)=O)nn2)nc(Cl)n1 ?
Exocytosis inh: 9.5; HKDC1 inhibitor: -8.9; PfGluPho inh: -5.6; ABHD5 PLIN5 PPI: 0.2

What do the screens show for `CN1CCN(c2nc(-c3ccncc3)nc3ccccc23)CC1`?
Exocytosis inh: -1.0; HKDC1 inhibitor: -0.8; PfGluPho inh: -7.9; ABHD5 PLIN5 PPI: 3.9

What do the screens show for `On1nnc2ccccc21`?
Exocytosis inh: 0.4; HKDC1 inhibitor: -4.8; PfGluPho inh: -1.4; ABHD5 PLIN5 PPI: -5.3

What do the screens show for `Cc1onc(-c2ccccc2)c1C(=O)NNC(=S)NC(=O)c1ccc(Br)cc1`?
Exocytosis inh: -8.7; HKDC1 inhibitor: -51.2; PfGluPho inh: -34.6; ABHD5 PLIN5 PPI: 1.2; HKDC1 act conf: -56.7*

How did O=C1C(Cl)=C(N2CCN(c3ccccc3[N+](=O)[O-])CC2)C(=O)c2ccccc21 do in these assays?
Exocytosis inh: 46.9; HKDC1 inhibitor: 40.0*; PfGluPho inh: 16.9; ABHD5 PLIN5 PPI: -6.7; HKDC1 act conf: -9.4

How did O=C(Nn1cnnc1)c1ccccc1Cl do in these assays?
Exocytosis inh: 1.0; HKDC1 inhibitor: -4.9; PfGluPho inh: 6.4; ABHD5 PLIN5 PPI: -0.4

What do the screens show for `Cc1[nH][nH]c(=O)c1N=Nc1ccccc1Cl`?
Exocytosis inh: 5.4; HKDC1 inhibitor: -3.5; PfGluPho inh: -14.9; ABHD5 PLIN5 PPI: -6.1

Results for NS(=O)(=O)c1ccc(N=Nc2c(=O)[nH]n3c(=O)c4c([nH]c23)CCCC4)cc1 ?
Exocytosis inh: 1.8; HKDC1 inhibitor: 39.6*; PfGluPho inh: 26.5; ABHD5 PLIN5 PPI: 6.9; HKDC1 act conf: 72.5

Results for COc1ccc(N=C2NN=C(c3ccc4c(c3)OCCO4)CS2)cc1 ?
Exocytosis inh: -0.4; HKDC1 inhibitor: -84.2; PfGluPho inh: 33.5; ABHD5 PLIN5 PPI: -15.7; HKDC1 act conf: -33.1*

How did CCOc1ccc(N2C(=O)CC(Sc3n[nH]c(-c4ccccc4)n3)C2=O)cc1 (configuration not stated) do in these assays?
Exocytosis inh: 8.8; HKDC1 inhibitor: -11.2; PfGluPho inh: 4.0; ABHD5 PLIN5 PPI: -5.7

Results for COc1cc(/C=C2\SC(=Nc3ccc(Cl)c(C(=O)O)c3)NC2=O)c(Br)c(Br)c1O ?
Exocytosis inh: 17.7; HKDC1 inhibitor: 40.4*; PfGluPho inh: 4.0; ABHD5 PLIN5 PPI: 1.4; HKDC1 act conf: 12.0

How did COc1ccc(-c2cc(C(=O)NNC(=S)NC(=O)c3c(-c4ccccc4)noc3C)[nH]n2)cc1 do in these assays?
Exocytosis inh: -4.2; HKDC1 inhibitor: -45.7; PfGluPho inh: -54.8; ABHD5 PLIN5 PPI: -2.3; HKDC1 act conf: -50.1*

Results for O=C(N/N=C/c1ccccn1)c1ccc(Br)cc1 ?
Exocytosis inh: -6.9; HKDC1 inhibitor: -10.4; PfGluPho inh: 0.2; ABHD5 PLIN5 PPI: 0.1

How did Cc1cc(SCC(=O)c2cccc([N+](=O)[O-])c2)nc(=O)[nH]1 do in these assays?
Exocytosis inh: -0.5; HKDC1 inhibitor: -54.1; PfGluPho inh: 40.0; ABHD5 PLIN5 PPI: -16.5; HKDC1 act conf: 5.8

How did COc1cc(C(=O)NCC(=O)OCCN2C(=O)c3ccccc3C2=O)cc(OC)c1OC do in these assays?
Exocytosis inh: -4.0; HKDC1 inhibitor: -6.9; PfGluPho inh: -9.1; ABHD5 PLIN5 PPI: -1.7

What do the screens show for `CC1CCc2c(c3ccccc3n2C(=O)CCl)C1` (configuration not stated)?
Exocytosis inh: 0.3; HKDC1 inhibitor: 45.6*; PfGluPho inh: 12.3; ABHD5 PLIN5 PPI: -2.8; HKDC1 act conf: -11.2

What do the screens show for `CC(=O)Nc1ccc(CN(C)c2c(C)nc3ccc(C(=O)N4CCN(C(=O)c5ccco5)CC4)cn23)cc1`?
Exocytosis inh: -7.6; ABHD5 PLIN5 PPI: 0.3

What do the screens show for `O=C(CSc1ccc([N+](=O)[O-])cn1)Nc1cc(C(F)(F)F)ccc1N1CCOCC1`?
Exocytosis inh: 3.8; HKDC1 inhibitor: -8.4; PfGluPho inh: 20.6; ABHD5 PLIN5 PPI: -3.8

How did O=C1C(N2CCOCC2)=C(n2nnc3ccccc32)C(=O)c2ccccc21 do in these assays?
Exocytosis inh: 29.8; HKDC1 inhibitor: 43.3*; PfGluPho inh: 56.1; ABHD5 PLIN5 PPI: -16.2; HKDC1 act conf: 54.8

Results for CCOC(=O)c1c(C)oc2c1cc(O)c1ccccc12 ?
Exocytosis inh: 44.6; HKDC1 inhibitor: 5.8; PfGluPho inh: 5.0; ABHD5 PLIN5 PPI: 9.7

Results for O=C(N/N=C\C=C\c1ccco1)C1COc2ccccc2O1 (configuration not stated) ?
Exocytosis inh: 46.6; HKDC1 inhibitor: 3.2; PfGluPho inh: 33.5; ABHD5 PLIN5 PPI: 22.5*

Results for CCOC(=O)c1cc2c(=Cc3ccc(N(C)C)cc3)c3ccccc3n2[n+]1C ?
Exocytosis inh: 67.2*; HKDC1 inhibitor: 36.9*; PfGluPho inh: 49.9; ABHD5 PLIN5 PPI: 5.7; HKDC1 act conf: -8.0

Results for COc1ccc(Oc2cc(C)nc(Cl)n2)nn1 ?
Exocytosis inh: 0.4; HKDC1 inhibitor: -77.8; PfGluPho inh: -4.2; ABHD5 PLIN5 PPI: 4.6; HKDC1 act conf: -15.2

What do the screens show for `COc1ccc(C=CC(=O)C=CC=Cc2ccccc2)cc1`?
Exocytosis inh: 31.5; HKDC1 inhibitor: 2.2; PfGluPho inh: -8.6; ABHD5 PLIN5 PPI: 5.9

Results for COc1ccc(OC)c2[nH]c(=O)c(CCNC(=O)c3cc4ccccc4o3)cc12 ?
Exocytosis inh: 2.2; HKDC1 inhibitor: 38.5*; PfGluPho inh: 22.8; ABHD5 PLIN5 PPI: -7.3; HKDC1 act conf: 59.6

Source: PubChem BioAssay
